Test results taken from ChEMBL document CHEMBL4689842, “EUbOPEN Chemogenomics Library wave 1” (2021).

System: HEK-293T
Experiment: Multiplex assay against HEK293T;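 on Population Tubulin-Different-Phenotype (%): share of the cells with healthy nuclei that show this phenotype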
Assay type: toxicity, cell-based
Conditions: human
Procedure, shortened: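 On a CQ1 microscope at 37°C and 5% CO2, live cells were imaged after compound addition. They had been stained at seeding with Hoechst33342, BioTracker Green Microtubule Cytoskeleton Dye, MitoTracker Red and Annexin V Alexa Fluor 680. CellPathfinder machine-learning gating assigned cells to Hoechst high-intensity objects or normal cells, normal cells to healthy, pyknosed or fragmented nuclei, and pyknosed cells to mitotic or apoptotic. Tubulin, mitochondrial-mass and membrane-permeability phenotypes are per cents of healthy-nucleus cells.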

[1] = 12 h, 1 µM, compound concentration 1 uM, replicate 1
[2] = 12 h, 1 µM, compound concentration 1 uM, replicate 2
[3] = 12 h, 10 µM, compound concentration 10 uM, replicate 1
[4] = 12 h, 10 µM, compound concentration 10 uM, replicate 2
[5] = 24 h, 1 µM, compound concentration 1 uM, replicate 1
[6] = 24 h, 1 µM, compound concentration 1 uM, replicate 2
[7] = 24 h, 10 µM, compound concentration 10 uM, replicate 1
[8] = 24 h, 10 µM, compound concentration 10 uM, replicate 2
[9] = 48 h, 1 µM, compound concentration 1 uM, replicate 1
[10] = 48 h, 1 µM, compound concentration 1 uM, replicate 2
[11] = 48 h, 10 µM, compound concentration 10 uM, replicate 1
[12] = 48 h, 10 µM, compound concentration 10 uM, replicate 2

## CCn1c(-c2nonc2N)nc2cnc(Oc3cccc(NC(=O)c4ccc(OCCN5CCOCC5)cc4)c3)cc21 [GSK-269962A]
[1]
  Population Apoptotic (%): 44%
  Population Fragmented Nuclei (%): 14%
  Population Healthy Nuclei (%): 26%
  Population Hoechst High Intensity Objects (%): 17%
  Population Membrane Permeable-Phenotype (%): 3%
  Population Mitochondria Different-Phenotype (%): 75%
  Population Mitotic Cells (%): 55%
  Population Normal (%): 82%
  Population Pyknosed Nuclei (%): 58%
  Population Tubulin-Different-Phenotype (%): 55%
  Total Cell Count: 262
[2]
  Population Apoptotic (%): 12%
  Population Fragmented Nuclei (%): 8%
  Population Healthy Nuclei (%): 44%
  Population Hoechst High Intensity Objects (%): 6%
  Population Membrane Permeable-Phenotype (%): 5%
  Population Mitochondria Different-Phenotype (%): 21%
  Population Mitotic Cells (%): 87%
  Population Normal (%): 93%
  Population Pyknosed Nuclei (%): 46%
  Population Tubulin-Different-Phenotype (%): 21%
  Total Cell Count: 251
[3]
  Population Apoptotic (%): 61%
  Population Fragmented Nuclei (%): 7%
  Population Healthy Nuclei (%): 20%
  Population Hoechst High Intensity Objects (%): 12%
  Population Membrane Permeable-Phenotype (%): 1%
  Population Mitochondria Different-Phenotype (%): 98%
  Population Mitotic Cells (%): 38%
  Population Normal (%): 87%
  Population Pyknosed Nuclei (%): 72%
  Population Tubulin-Different-Phenotype (%): 100%
  Total Cell Count: 284
[4]
  Population Apoptotic (%): 54%
  Population Fragmented Nuclei (%): 4%
  Population Healthy Nuclei (%): 13%
  Population Hoechst High Intensity Objects (%): 7%
  Population Membrane Permeable-Phenotype (%): 0%
  Population Mitochondria Different-Phenotype (%): 100%
  Population Mitotic Cells (%): 45%
  Population Normal (%): 92%
  Population Pyknosed Nuclei (%): 81%
  Total Cell Count: 186
[5]
  Population Apoptotic (%): 56%
  Population Fragmented Nuclei (%): 18%
  Population Healthy Nuclei (%): 30%
  Population Hoechst High Intensity Objects (%): 16%
  Population Membrane Permeable-Phenotype (%): 1%
  Population Mitochondria Different-Phenotype (%): 75%
  Population Mitotic Cells (%): 43%
  Population Normal (%): 83%
  Population Pyknosed Nuclei (%): 51%
  Population Tubulin-Different-Phenotype (%): 43%
  Total Cell Count: 254
[6]
  Population Apoptotic (%): 11%
  Population Fragmented Nuclei (%): 12%
  Population Healthy Nuclei (%): 61%
  Population Hoechst High Intensity Objects (%): 3%
  Population Membrane Permeable-Phenotype (%): 4%
  Population Mitochondria Different-Phenotype (%): 17%
  Population Mitotic Cells (%): 88%
  Population Normal (%): 96%
  Population Pyknosed Nuclei (%): 26%
  Population Tubulin-Different-Phenotype (%): 31%
  Total Cell Count: 267
[7]
  Population Apoptotic (%): 74%
  Population Fragmented Nuclei (%): 12%
  Population Healthy Nuclei (%): 31%
  Population Hoechst High Intensity Objects (%): 12%
  Population Membrane Permeable-Phenotype (%): 4%
  Population Mitochondria Different-Phenotype (%): 96%
  Population Mitotic Cells (%): 25%
  Population Normal (%): 87%
  Population Pyknosed Nuclei (%): 56%
  Population Tubulin-Different-Phenotype (%): 98%
  Total Cell Count: 276
[8]
  Population Apoptotic (%): 72%
  Population Fragmented Nuclei (%): 6%
  Population Healthy Nuclei (%): 22%
  Population Hoechst High Intensity Objects (%): 6%
  Population Membrane Permeable-Phenotype (%): 5%
  Population Mitochondria Different-Phenotype (%): 87%
  Population Mitotic Cells (%): 28%
  Population Normal (%): 93%
  Population Pyknosed Nuclei (%): 70%
  Population Tubulin-Different-Phenotype (%): 97%
  Total Cell Count: 189
[9]
  Population Apoptotic (%): 56%
  Population Fragmented Nuclei (%): 18%
  Population Healthy Nuclei (%): 23%
  Population Hoechst High Intensity Objects (%): 19%
  Population Membrane Permeable-Phenotype (%): 4%
  Population Mitochondria Different-Phenotype (%): 54%
  Population Mitotic Cells (%): 43%
  Population Normal (%): 80%
  Population Pyknosed Nuclei (%): 58%
  Population Tubulin-Different-Phenotype (%): 45%
  Total Cell Count: 255
[10]
  Population Apoptotic (%): 41%
  Population Fragmented Nuclei (%): 20%
  Population Healthy Nuclei (%): 66%
  Population Hoechst High Intensity Objects (%): 3%
  Population Membrane Permeable-Phenotype (%): 5%
  Population Mitochondria Different-Phenotype (%): 12%
  Population Mitotic Cells (%): 58%
  Population Normal (%): 96%
  Population Pyknosed Nuclei (%): 12%
  Population Tubulin-Different-Phenotype (%): 30%
  Total Cell Count: 329
[11]
  Population Apoptotic (%): 80%
  Population Fragmented Nuclei (%): 18%
  Population Healthy Nuclei (%): 40%
  Population Hoechst High Intensity Objects (%): 11%
  Population Membrane Permeable-Phenotype (%): 1%
  Population Mitochondria Different-Phenotype (%): 97%
  Population Mitotic Cells (%): 19%
  Population Normal (%): 88%
  Population Pyknosed Nuclei (%): 41%
  Population Tubulin-Different-Phenotype (%): 97%
  Total Cell Count: 286
[12]
  Population Apoptotic (%): 82%
  Population Fragmented Nuclei (%): 5%
  Population Healthy Nuclei (%): 56%
  Population Hoechst High Intensity Objects (%): 7%
  Population Mitochondria Different-Phenotype (%): 89%
  Population Mitotic Cells (%): 17%
  Population Normal (%): 92%
  Population Pyknosed Nuclei (%): 38%
  Population Tubulin-Different-Phenotype (%): 99%
  Total Cell Count: 192
